Results: ChEMBL document CHEMBL4390698, “Targeted delivery of atorvastatin via asialoglycoprotein receptor (ASGPR)” (Bioorg Med Chem, 2019)
Active and inactive are the calls of the source. The calls are words filed in the database; no cut-off is given here.

Experiments:
[1] = Drug uptake in human Hep3B cells assessed as ASGPR-mediated cellular uptake at 90 uM incubated for 3 hrs in presence of 90 mM GalNac by UV spectrum and mass spectroscopic method relative to atorvastatin; assay type: ADME, cell-based
Procedure, shortened: (§1)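 Hep3B cells in EMEM/10% FBS, 37 °C, 5% CO2, seeded 1×10^4 cells/cm2. After 24 h, compound was added from 18 mM stocks to a final 90 μM, with or without 90 mM GalNac co-added, for 3 h. Cells were rinsed, trypsinised and pelleted, then extracted with methanol/DCM. Supernatant was read by UV and mass spectra, and amounts were taken from standard curves.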

[2] = Drug metabolism assessed as esterase (unknown origin)-mediated atorvastatin release in pH 7.4 PBS buffer incubated for 3 to 24 hrs by mass spectrometry; assay type: ADME; conditions: human
Procedure, shortened: (§2)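 Porcine liver esterase hydrolysis; DMSO stocks 3.5 mM. pH 7.40 route: stock diluted into PBS pH 7.40 containing 0.5 mg/mL esterase, 37 °C, sampled at 0 h, 3 h and 24 h. pH 4.50 route: PBS pH 4.50 at 37 °C for 24 h, pH raised to 7.40 with NaOH, PBS pH 7.40 containing 1.0 mg/mL esterase added, 37 °C one day. Reactions quenched with DCM; DCM layer analysed by mass spectrometry.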

[3] = Drug metabolism assessed as esterase (unknown origin)-mediated atorvastatin release in pH 4.5 PBS buffer incubated for 3 to 24 hrs by mass spectrometry; assay type: ADME; conditions: human; procedure, shortened: as §2
[4] = molecular target: T1, 3-hydroxy-3-methylglutaryl-coenzyme A reductase (Homo sapiens) (UniProt P04035); experiment: Inhibition of HMG CoA reductase (unknown origin) using hydrolyzed product of compound in presence of NADPH incubated for 24 hrs in pH 4.5 PBS followed by incubation in pH 7.4 for 24 hrs in presence of esterase
T1 sequence (whole entry): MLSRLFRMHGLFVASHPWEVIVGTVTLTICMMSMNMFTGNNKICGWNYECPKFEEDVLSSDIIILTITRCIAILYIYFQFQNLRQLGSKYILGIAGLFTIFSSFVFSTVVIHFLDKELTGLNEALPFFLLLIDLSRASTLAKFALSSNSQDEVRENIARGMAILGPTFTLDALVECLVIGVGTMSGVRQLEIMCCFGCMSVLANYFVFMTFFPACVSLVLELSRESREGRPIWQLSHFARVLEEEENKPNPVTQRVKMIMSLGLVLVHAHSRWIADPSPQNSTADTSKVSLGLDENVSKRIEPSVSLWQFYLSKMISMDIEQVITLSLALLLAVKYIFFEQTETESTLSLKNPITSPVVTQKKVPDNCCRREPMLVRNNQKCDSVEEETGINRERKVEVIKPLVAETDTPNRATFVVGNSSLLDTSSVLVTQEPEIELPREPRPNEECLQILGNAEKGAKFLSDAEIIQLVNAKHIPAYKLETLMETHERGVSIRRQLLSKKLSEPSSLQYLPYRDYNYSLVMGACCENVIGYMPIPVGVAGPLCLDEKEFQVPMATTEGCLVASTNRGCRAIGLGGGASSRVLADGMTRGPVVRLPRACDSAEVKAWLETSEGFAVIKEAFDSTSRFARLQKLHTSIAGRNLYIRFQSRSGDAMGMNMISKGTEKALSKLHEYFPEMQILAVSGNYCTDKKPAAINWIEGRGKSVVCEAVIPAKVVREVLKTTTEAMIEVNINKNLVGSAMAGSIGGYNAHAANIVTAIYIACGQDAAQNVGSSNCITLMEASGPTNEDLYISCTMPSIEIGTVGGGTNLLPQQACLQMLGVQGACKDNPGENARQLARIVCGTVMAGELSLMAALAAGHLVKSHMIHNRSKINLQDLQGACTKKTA

[5] = molecular target: T1, 3-hydroxy-3-methylglutaryl-coenzyme A reductase (Homo sapiens); experiment: Inhibition of HMG CoA reductase (unknown origin) in pH 4.5 PBS in presence of NADPH incubated for 10 mins
Procedure, shortened: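 Commercial HMG-CoA reductase kit, run on conjugates first hydrolysed as in the esterase procedure (pH 7.40 esterase, or pH 4.50 then pH 7.40 esterase). Absorbance at 340 nm was read kinetically for 10 min. Activity was computed from ΔA340/min (sample minus blank) using NADPH ε 6.22 mM⁻¹cm⁻¹ ×2, 0.6 mg/mL enzyme, 12×10^-3 mL enzyme, 0.2 mL total volume and 0.55 cm path.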

[6] = Drug uptake in human Hep3B cells assessed as ASGPR-mediated cellular uptake at 90 uM incubated for 3 hrs by UV spectrum and mass spectroscopic method relative to atorvastatin; assay type: ADME, cell-based; procedure, shortened: as §1
[7] = molecular target: T1, 3-hydroxy-3-methylglutaryl-coenzyme A reductase (Homo sapiens); experiment: Inhibition of HMG CoA reductase in human Hep3G cells assessed as increase in LDL receptor expression at 25 uM incubated for 48 hrs by immunofluorescence method; assay type: cell-based; conditions: in the assay text read “Hep3B” for “Hep3G”
Procedure, shortened: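 Hep3B cells seeded 2×10^5 cells/cm2 and treated 24 h later at 25 μM final (from 10 mM stocks) for 48 h. Harvested cells were stained with anti-LDL receptor primary (1/100, 30 min RT), then goat anti-mouse IgG (1/2000, 30 min RT, dark), and analysed by flow cytometry. Triplicate; two-tailed t test.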

| Drug uptake [1] | Drug metabolism [2] | Drug metabolism [3] | inhibition [4] | inhibition [5] | fold change (FC) [6] | inhibition [7] | Structure (SMILES) |
| --- | --- | --- | --- | --- | --- | --- | --- |
| Not Active | Metabolite_Notdetected | Metabolite_Detected | inactive | inactive | 5.1 | Active | CC(=O)N[C@H]1[C@H](OCCn2cc(COC(=O)C[C@H]3C[C@@H](CCn4c(-c5ccc(F)cc5)c(-c5ccccc5)c(C(=O)Nc5ccccc5)c4C(C)C)OC(C)(C)O3)nn2)O[C@H](CO)[C@H](O)[C@@H]1O |
| Not Active | Metabolite_Detected | – | inactive | inactive | 1.4 | Active | CC(=O)N[C@H]1[C@H](OCCn2cc(COC(=O)C[C@H](O)C[C@H](O)CCn3c(-c4ccc(F)cc4)c(-c4ccccc4)c(C(=O)Nc4ccccc4)c3C(C)C)nn2)O[C@H](CO)[C@H](O)[C@@H]1O |
| – | – | – | – | Active | – | Active | CC(C)c1c(C(=O)Nc2ccccc2)c(-c2ccccc2)c(-c2ccc(F)cc2)n1CC[C@@H](O)C[C@@H](O)CC(=O)O |
